Test results: ChEMBL document CHEMBL3580633, “Benzoxaborole antimalarial agents. Part 4. Discovery of potent 6-(2-(alkoxycarbonyl)pyrazinyl-5-oxy)-1,3-dihydro-1-hydroxy-2,1-benzoxaboroles” (J Med Chem, 2015)

Key:
Plasmodium falciparum = experiment: Antimalarial activity against chloroquine-sensitive Plasmodium falciparum 3D7 cultured in human erythrocytes incubated for 72 hrs by [3H]-hypoxanthine incorporation assay; assay type: functional, organism-based
[1] = Tmax in CD1 mouse at 30 mg/kg, po by HPLC coupled to tandem mass spectrometry; assay type: ADME, organism-based; conditions: in vivo
Summary of the method: (§1)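 Adult female CD-1 mice were dosed 10 mg/kg by iv injection or 30 mg/kg by oral gavage, with the compound in 100% saline. Blood samples were collected and drug content was measured by HPLC-tandem MS.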

[2] = Terminal half life in CD1 mouse at 30 mg/kg, po by HPLC coupled to tandem mass spectrometry; assay type: ADME, organism-based; conditions: in vivo, read-out: beta t1/2 (converted); summary of the method: as §1
[3] = Terminal half life in CD1 mouse at 10 mg/kg, iv by HPLC coupled to tandem mass spectrometry; assay type: ADME, organism-based; conditions: in vivo, read-out: beta t1/2 (converted); summary of the method: as §1
[4] = Cmax in CD1 mouse at 30 mg/kg, po by HPLC coupled to tandem mass spectrometry; assay type: ADME, organism-based; set-up: dose 30 mg/kg, route oral; conditions: in vivo; summary of the method: as §1
[5] = AUC (0 to infinity) in CD1 mouse at 10 mg/kg, iv by HPLC coupled to tandem mass spectrometry; assay type: ADME, organism-based; set-up: dose 10 mg/kg, route intravenous, time infinity; conditions: in vivo; summary of the method: as §1
[6] = Volume of distribution at steady state in CD1 mouse at 10 mg/kg, iv by HPLC coupled to tandem mass spectrometry; assay type: ADME, organism-based; conditions: in vivo, read-out: Vdss; summary of the method: as §1
Plasmodium berghei [7] = experiment: Antiplasmodial activity against Plasmodium berghei infected in Swiss Webster mouse assessed as mouse survival at 200 mg/kg, po dosed once daily for 4 consecutive days beginning 1 hr after initial infection and measured on day 10 post infection by Giemsa staining method; assay type: functional
Summary of the method: (§2)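 Female Swiss Webster mice (about 20 g) infected ip with 6 × 10^6 P. berghei-infected erythrocytes. Oral gavage once daily for 4 days, starting 1 h after infection. Vehicle PEG300/propylene glycol/water (55/25/20 by weight). Giemsa-smear parasitemia counted daily from day 4. Mice euthanised above 50% parasitemia. Survival followed to day 21, 5 mice per dose, chloroquine 30 mg/kg as reference.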

Plasmodium berghei [8] = experiment: Antiplasmodial activity against Plasmodium berghei infected in Swiss Webster mouse assessed as mouse survival at 200 mg/kg, po dosed once daily for 4 consecutive days beginning 1 hr after initial infection and measured on day 7 post infection by Giemsa staining method; assay type: functional; summary of the method: as §2
[9] = Stability in mouse liver microsomes assessed as compound remaining at 1 uM incubated for 1 hr in absence of NADPH by LC/MS/MS method; assay type: ADME
Summary of the method: (§3)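 Compound at 1 μM final (from a 1 mg/mL DMSO stock) was incubated with mouse or human liver microsomes (0.5 mg/mL protein) in 100 mM potassium phosphate, pH 7.4, at 37 °C with shaking, with or without 1 mM NADPH. Samples were taken over 0–120 min and tested in duplicate. Reactions were quenched with cold acetonitrile plus internal standard and analyzed by LC/MS/MS.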

[10] = Terminal half life in CD1 mouse at 5 mg/kg, po by HPLC coupled to tandem mass spectrometry; assay type: ADME, organism-based; conditions: in vivo, read-out: beta t1/2 (converted)
Summary of the method: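 Adult female CD-1 mice were given oral gavage at 5 mg/kg in a formulated solution, either PEG 400/dimethylacetamide/water (45/10/45, pH 5.8) or PEG 300/propylene glycol/water (55/25/20, pH 5.9). Blood samples were analysed for drug by HPLC-tandem MS, and the terminal half-life was derived.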

Liver microsome [11] = experiment: Stability in human liver microsomes assessed as compound remaining at 1 uM incubated for 1 hr in presence of NADPH by LC/MS/MS method; assay type: ADME; summary of the method: as §3
[12] = AUC (0 to infinity) in CD1 mouse at 5 mg/kg, po by HPLC coupled to tandem mass spectrometry; assay type: ADME, organism-based; set-up: dose 5 mg/kg, route oral, time infinity; conditions: in vivo
Summary of the method: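 Adult female CD-1 mice received 5 mg/kg by both the iv and the oral-gavage route. Two vehicles were used: PEG 400/dimethylacetamide/water (45/10/45, pH 5.8), or PEG 300/propylene glycol/water (55/25/20, pH 5.9). Blood samples were collected and drug was quantified by HPLC-tandem MS.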

Liver microsome [13] = experiment: Stability in human liver microsomes assessed as compound remaining at 1 uM incubated for 1 hr in absence of NADPH by LC/MS/MS method; assay type: ADME; summary of the method: as §3
Plasmodium berghei [14] = experiment: Antiplasmodial activity against Plasmodium berghei infected in Swiss Webster mouse assessed as mouse survival at 200 mg/kg, po dosed once daily for 4 consecutive days beginning 1 hr after initial infection and measured on day 8 post infection by Giemsa staining method; assay type: functional; summary of the method: as §2
Plasmodium berghei [15] = experiment: Antiplasmodial activity against Plasmodium berghei infected in Swiss Webster mouse assessed as mouse survival at 200 mg/kg, po dosed once daily for 4 consecutive days beginning 1 hr after initial infection and measured on day 5 post infection by Giemsa staining method; assay type: functional; summary of the method: as §2
Mus musculus [16] = experiment: Terminal half life in CD1 mouse assessed as 5-(1-hydroxy-1,3-dihydrobenzo[c][1,2]oxaborol-6-yloxy)pyrazine-2-carboxylic acid level at 5 mg/kg, po by HPLC coupled to tandem mass spectrometry; assay type: ADME, organism-based; conditions: in vivo
Summary of the method: (§4)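 The parent ester was given to adult female CD-1 mice at 5 mg/kg, iv or by oral gavage, in PEG 400/dimethylacetamide/water (45/10/45, pH 5.8). Blood was sampled, and the acid formed from the ester in vivo was quantified by HPLC-tandem MS to derive its PK parameters.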

Mus musculus [17] = experiment: AUC (0 to infinity) in CD1 mouse assessed as 5-(1-hydroxy-1,3-dihydrobenzo[c][1,2]oxaborol-6-yloxy)pyrazine-2-carboxylic acid level at 5 mg/kg, po by HPLC coupled to tandem mass spectrometry; assay type: ADME, organism-based; set-up: dose 5 mg/kg, route oral, time infinity; conditions: in vivo; summary of the method: as §4
Plasmodium berghei [18] = experiment: Antiplasmodial activity against Plasmodium berghei infected in Swiss Webster mouse assessed as mouse survival at 100 mg/kg, po dosed once daily for 4 consecutive days beginning 1 hr after initial infection and measured on day 16 to 19 post infection by Giemsa staining method; assay type: functional; summary of the method: as §2
Mus musculus [19] = experiment: Terminal half life in CD1 mouse assessed as 5-(1-hydroxy-1,3-dihydrobenzo[c][1,2]oxaborol-6-yloxy)pyrazine-2-carboxylic acid level at 5 mg/kg, iv by HPLC coupled to tandem mass spectrometry; assay type: ADME, organism-based; conditions: in vivo; summary of the method: as §4
Plasmodium berghei [20] = experiment: Antiplasmodial activity against Plasmodium berghei infected in Swiss Webster mouse assessed as mouse survival at 100 mg/kg, po dosed once daily for 4 consecutive days beginning 1 hr after initial infection and measured on day 14 post infection by Giemsa staining method; assay type: functional; summary of the method: as §2
Plasmodium berghei [21] = experiment: Antiplasmodial activity against Plasmodium berghei infected in Swiss Webster mouse assessed as mouse survival at 33 mg/kg, po dosed once daily for 4 consecutive days beginning 1 hr after initial infection and measured on day 13 post infection by Giemsa staining method; assay type: functional
Summary of the method: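 Female Swiss Webster mice (about 20 g) were infected ip with 6 × 10^6 P. berghei-infected erythrocytes from a donor mouse. They were dosed by oral gavage once daily for 4 days, starting 1 h post-infection, in PEG 300/propylene glycol/water (55/25/20 by weight). Parasitemia was read daily on Giemsa smears from day 4, and mice were euthanized above 50% parasitemia. Percent survival was tracked to 21 days.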

Plasmodium berghei [22] = experiment: Antiplasmodial activity against Plasmodium berghei infected in Swiss Webster mouse assessed as mouse survival at 3 mg/kg, po dosed once daily for 4 consecutive days beginning 1 hr after initial infection and measured on day 10 post infection by Giemsa staining method; assay type: functional; summary of the method: as §2
Plasmodium berghei [23] = experiment: Antiplasmodial activity against Plasmodium berghei infected in Swiss Webster mouse assessed as mouse survival at 3 mg/kg, po dosed once daily for 4 consecutive days beginning 1 hr after initial infection and measured on day 9 post infection by Giemsa staining method

## O=C(O)c1cnc(Oc2ccc3c(c2)B(O)OC3)cn1
Plasmodium falciparum
  IC50: 0.3 µM
[1]
  Tmax: 0.25 h
[2]
  half-life: 0.23 h
[3]
  half-life: 1.1 h
[4]
  Cmax: 19500 ng/mL
[5]
  AUC(0-inf): 4300 ng·h/mL
[6]
  Vd: 0.848 L/kg

## NC(=O)c1cnc(Oc2ccc3c(c2)B(O)OC3)cn1
Plasmodium berghei [7]
  survival at 200 mg/kg: 0%
Plasmodium berghei [8]
  survival at 200 mg/kg: 100%
[9]
  Stability: 100%
[10]
  half-life: 2.1 h
Liver microsome [11]
  Stability: 87%
[12]
  AUC(0-inf): 2290 ng·h/mL
Liver microsome [13]
  Stability: 100%
Plasmodium berghei [14]
  survival at 200 mg/kg: 100%
Plasmodium berghei [15]
  survival at 200 mg/kg: 100%

## COC(=O)c1cnc(Oc2ccc3c(c2)B(O)OC3)cn1
Mus musculus [16]
  beta t1/2: 1.5 h
Mus musculus [17]
  AUC: 610 ng·h/mL
Plasmodium berghei [18]
  survival at 100 mg/kg: 20%
Mus musculus [19]
  beta t1/2: 7.8 min
[10]
  half-life: 1 h
Liver microsome [11]
  Stability: 0%
Plasmodium berghei [20]
  survival at 100 mg/kg: 40%
[12]
  AUC(0-inf): 100 ng·h/mL
Plasmodium berghei [21]
  survival at 33 mg/kg: 0%
Plasmodium berghei [22]
  survival at 3 mg/kg: 40%
Plasmodium berghei [23]
  survival at 3 mg/kg: 40%
